Key:
Type in all cases: toxicity, cell-based
U2OS [1] = experiment: Incucyte cell viability with U2OS; details: human, 10 µM, compound concentration 10 uM; also: filed as whole numbers so only -1 and 0 and 1 occur
U2OS [2] = experiment: Multiplex assay against U2OS; details: human
Procedure, shortened: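 Live cells were stained at seeding with Hoechst33342, BioTracker Green Microtubule Cytoskeleton Dye, MitoTracker Red and Annexin V Alexa Fluor 680. Following compound addition, they were imaged on a CQ1 microscope at 37°C and 5% CO2 and gated by CellPathfinder machine learning into Hoechst high-intensity objects or normal cells, with normal cells split into healthy, pyknosed or fragmented nuclei and pyknosed cells into mitotic or apoptotic. Tubulin, mitochondrial-mass and membrane-permeability phenotypes are per cents of healthy-nucleus cells.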

HEK-293T = experiment: Incucyte cell viability with HEK293T; details: human, 10 µM, compound concentration 10 uM; also: filed as whole numbers so only -1 and 0 and 1 occur
[3] = 0 h, replicate number 1, timepoint 0 hours
[4] = 12 h, replicate number 1, timepoint 12 hours
[5] = 18 h, replicate number 1, timepoint 18 hours
[6] = 24 h, replicate number 1, timepoint 24 hours
[7] = 12 h, 1 µM, compound concentration 1 uM, replicate 1
[8] = 12 h, 1 µM, compound concentration 1 uM, replicate 2
[9] = 12 h, 10 µM, compound concentration 10 uM, replicate 1
[10] = 12 h, 10 µM, compound concentration 10 uM, replicate 2
[11] = 24 h, 1 µM, compound concentration 1 uM, replicate 1
[12] = 24 h, 1 µM, compound concentration 1 uM, replicate 2
[13] = 24 h, 10 µM, compound concentration 10 uM, replicate 1
[14] = 24 h, 10 µM, compound concentration 10 uM, replicate 2
[15] = 48 h, 1 µM, compound concentration 1 uM, replicate 1
[16] = 48 h, 1 µM, compound concentration 1 uM, replicate 2
[17] = 48 h, 10 µM, compound concentration 10 uM, replicate 1
[18] = 48 h, 10 µM, compound concentration 10 uM, replicate 2

CN1C(=O)[C@@H](NC(=O)c2cc3ccccc3[nH]2)N=C(c2ccccc2)c2ccccc21 [DEVAZEPIDE]
Growth Rate (U2OS [1]; [3]): 0 | Growth Rate (U2OS [1]; 6 h, replicate number 1, timepoint 6 hours): 1 | Growth Rate (U2OS [1]; [4]): 1 | Growth Rate (U2OS [1]; [5]): 1 | Growth Rate (U2OS [1]; 18 h, replicate number 2, timepoint 18 hours): 0 | Growth Rate (U2OS [1]; [6]): 1 | Growth Rate (U2OS [1]; 24 h, replicate number 2, timepoint 24 hours): 0 | Population Fragmented Nuclei (%) (U2OS [2]; [7]): 12% | Population Healthy Nuclei (%) (U2OS [2]; [7]): 76% | Population Hoechst High Intensity Objects (%) (U2OS [2]; [7]): 7% | Population Membrane Permeable-Phenotype (%) (U2OS [2]; [7]): 3% | Population Mitochondria Different-Phenotype (%) (U2OS [2]; [7]): 17% | Population Normal (%) (U2OS [2]; [7]): 92% | Population Pyknosed Nuclei (%) (U2OS [2]; [7]): 11% | Population Tubulin-Different-Phenotype (%) (U2OS [2]; [7]): 21% | Total Cell Count (U2OS [2]; [7]): 144 | Population Apoptotic (%) (U2OS [2]; [8]): 33% | Population Fragmented Nuclei (%) (U2OS [2]; [8]): 4% | Population Healthy Nuclei (%) (U2OS [2]; [8]): 85% | Population Hoechst High Intensity Objects (%) (U2OS [2]; [8]): 5% | Population Membrane Permeable-Phenotype (%) (U2OS [2]; [8]): 9% | Population Mitochondria Different-Phenotype (%) (U2OS [2]; [8]): 23% | Population Mitotic Cells (%) (U2OS [2]; [8]): 66% | Population Normal (%) (U2OS [2]; [8]): 94% | Population Pyknosed Nuclei (%) (U2OS [2]; [8]): 9% | Population Tubulin-Different-Phenotype (%) (U2OS [2]; [8]): 10% | Total Cell Count (U2OS [2]; [8]): 68 | Population Apoptotic (%) (U2OS [2]; [9]): 52% | Population Fragmented Nuclei (%) (U2OS [2]; [9]): 11% | Population Healthy Nuclei (%) (U2OS [2]; [9]): 72% | Population Hoechst High Intensity Objects (%) (U2OS [2]; [9]): 6% | Population Membrane Permeable-Phenotype (%) (U2OS [2]; [9]): 21% | Population Mitochondria Different-Phenotype (%) (U2OS [2]; [9]): 45% | Population Mitotic Cells (%) (U2OS [2]; [9]): 47% | Population Normal (%) (U2OS [2]; [9]): 93% | Population Pyknosed Nuclei (%) (U2OS [2]; [9]): 15% | Population Tubulin-Different-Phenotype (%) (U2OS [2]; [9]): 70% | Total Cell Count (U2OS [2]; [9]): 117 | Population Apoptotic (%) (U2OS [2]; [10]): 33% | Population Fragmented Nuclei (%) (U2OS [2]; [10]): 20% | Population Healthy Nuclei (%) (U2OS [2]; [10]): 75% | Population Hoechst High Intensity Objects (%) (U2OS [2]; [10]): 7% | Population Membrane Permeable-Phenotype (%) (U2OS [2]; [10]): 37% | Population Mitochondria Different-Phenotype (%) (U2OS [2]; [10]): 48% | Population Mitotic Cells (%) (U2OS [2]; [10]): 66% | Population Normal (%) (U2OS [2]; [10]): 92% | Population Pyknosed Nuclei (%) (U2OS [2]; [10]): 5% | Population Tubulin-Different-Phenotype (%) (U2OS [2]; [10]): 66% | Total Cell Count (U2OS [2]; [10]): 65 | Population Apoptotic (%) (U2OS [2]; [11]): 31% | Population Fragmented Nuclei (%) (U2OS [2]; [11]): 10% | Population Healthy Nuclei (%) (U2OS [2]; [11]): 76% | Population Hoechst High Intensity Objects (%) (U2OS [2]; [11]): 5% | Population Membrane Permeable-Phenotype (%) (U2OS [2]; [11]): 1% | Population Mitochondria Different-Phenotype (%) (U2OS [2]; [11]): 14% | Population Mitotic Cells (%) (U2OS [2]; [11]): 68% | Population Normal (%) (U2OS [2]; [11]): 94% | Population Pyknosed Nuclei (%) (U2OS [2]; [11]): 13% | Population Tubulin-Different-Phenotype (%) (U2OS [2]; [11]): 12% | Total Cell Count (U2OS [2]; [11]): 173 | Population Apoptotic (%) (U2OS [2]; [12]): 37% | Population Fragmented Nuclei (%) (U2OS [2]; [12]): 7% | Population Healthy Nuclei (%) (U2OS [2]; [12]): 82% | Population Hoechst High Intensity Objects (%) (U2OS [2]; [12]): 1% | Population Membrane Permeable-Phenotype (%) (U2OS [2]; [12]): 3% | Population Mitochondria Different-Phenotype (%) (U2OS [2]; [12]): 10% | Population Mitotic Cells (%) (U2OS [2]; [12]): 62% | Population Normal (%) (U2OS [2]; [12]): 98% | Population Pyknosed Nuclei (%) (U2OS [2]; [12]): 10% | Population Tubulin-Different-Phenotype (%) (U2OS [2]; [12]): 6% | Total Cell Count (U2OS [2]; [12]): 79 | Population Apoptotic (%) (U2OS [2]; [13]): 87% | Population Fragmented Nuclei (%) (U2OS [2]; [13]): 22% | Population Healthy Nuclei (%) (U2OS [2]; [13]): 49% | Population Hoechst High Intensity Objects (%) (U2OS [2]; [13]): 6% | Population Membrane Permeable-Phenotype (%) (U2OS [2]; [13]): 29% | Population Mitochondria Different-Phenotype (%) (U2OS [2]; [13]): 29% | Population Mitotic Cells (%) (U2OS [2]; [13]): 12% | Population Normal (%) (U2OS [2]; [13]): 93% | Population Pyknosed Nuclei (%) (U2OS [2]; [13]): 27% | Population Tubulin-Different-Phenotype (%) (U2OS [2]; [13]): 47% | Total Cell Count (U2OS [2]; [13]): 123 | Population Apoptotic (%) (U2OS [2]; [14]): 92% | Population Fragmented Nuclei (%) (U2OS [2]; [14]): 28% | Population Hoechst High Intensity Objects (%) (U2OS [2]; [14]): 7% | Population Membrane Permeable-Phenotype (%) (U2OS [2]; [14]): 19% | Population Mitochondria Different-Phenotype (%) (U2OS [2]; [14]): 45% | Population Mitotic Cells (%) (U2OS [2]; [14]): 7% | Population Normal (%) (U2OS [2]; [14]): 92% | Population Pyknosed Nuclei (%) (U2OS [2]; [14]): 22% | Population Tubulin-Different-Phenotype (%) (U2OS [2]; [14]): 51% | Total Cell Count (U2OS [2]; [14]): 68 | Population Apoptotic (%) (U2OS [2]; [15]): 33% | Population Fragmented Nuclei (%) (U2OS [2]; [15]): 9% | Population Healthy Nuclei (%) (U2OS [2]; [15]): 82% | Population Hoechst High Intensity Objects (%) (U2OS [2]; [15]): 3% | Population Membrane Permeable-Phenotype (%) (U2OS [2]; [15]): 4% | Population Mitochondria Different-Phenotype (%) (U2OS [2]; [15]): 14% | Population Mitotic Cells (%) (U2OS [2]; [15]): 66% | Population Normal (%) (U2OS [2]; [15]): 96% | Population Pyknosed Nuclei (%) (U2OS [2]; [15]): 8% | Population Tubulin-Different-Phenotype (%) (U2OS [2]; [15]): 8% | Total Cell Count (U2OS [2]; [15]): 231 | Population Apoptotic (%) (U2OS [2]; [16]): 50% | Population Fragmented Nuclei (%) (U2OS [2]; [16]): 8% | Population Healthy Nuclei (%) (U2OS [2]; [16]): 78% | Population Hoechst High Intensity Objects (%) (U2OS [2]; [16]): 1% | Population Membrane Permeable-Phenotype (%) (U2OS [2]; [16]): 5% | Population Mitochondria Different-Phenotype (%) (U2OS [2]; [16]): 18% | Population Mitotic Cells (%) (U2OS [2]; [16]): 50% | Population Normal (%) (U2OS [2]; [16]): 98% | Population Pyknosed Nuclei (%) (U2OS [2]; [16]): 12% | Population Tubulin-Different-Phenotype (%) (U2OS [2]; [16]): 16% | Total Cell Count (U2OS [2]; [16]): 96 | Population Apoptotic (%) (U2OS [2]; [17]): 89% | Population Fragmented Nuclei (%) (U2OS [2]; [17]): 21% | Population Healthy Nuclei (%) (U2OS [2]; [17]): 37% | Population Hoechst High Intensity Objects (%) (U2OS [2]; [17]): 5% | Population Membrane Permeable-Phenotype (%) (U2OS [2]; [17]): 31% | Population Mitochondria Different-Phenotype (%) (U2OS [2]; [17]): 38% | Population Mitotic Cells (%) (U2OS [2]; [17]): 10% | Population Normal (%) (U2OS [2]; [17]): 94% | Population Pyknosed Nuclei (%) (U2OS [2]; [17]): 41% | Population Tubulin-Different-Phenotype (%) (U2OS [2]; [17]): 45% | Total Cell Count (U2OS [2]; [17]): 124 | Population Apoptotic (%) (U2OS [2]; [18]): 92% | Population Fragmented Nuclei (%) (U2OS [2]; [18]): 24% | Population Healthy Nuclei (%) (U2OS [2]; [18]): 50% | Population Hoechst High Intensity Objects (%) (U2OS [2]; [18]): 13% | Population Membrane Permeable-Phenotype (%) (U2OS [2]; [18]): 55% | Population Mitochondria Different-Phenotype (%) (U2OS [2]; [18]): 55% | Population Mitotic Cells (%) (U2OS [2]; [18]): 7% | Population Normal (%) (U2OS [2]; [18]): 86% | Population Pyknosed Nuclei (%) (U2OS [2]; [18]): 24% | Population Tubulin-Different-Phenotype (%) (U2OS [2]; [18]): 58% | Total Cell Count (U2OS [2]; [18]): 66 | Growth Rate (HEK-293T; [3]): 0 | Growth Rate (HEK-293T; 6 h, replicate number 2, timepoint 6 hours): 1 | Growth Rate (HEK-293T; [4]): 1 | Growth Rate (HEK-293T; 12 h, replicate number 2, timepoint 12 hours): 0 | Growth Rate (HEK-293T; [5]): 0 | Growth Rate (HEK-293T; [6]): 0
